# CRFBP-R2 agonist: agonists of human CRF-binding protein/CRF-R2 receptor complex; HEK293 CRF-R2/CRF-BP, calcium dye fluorescence (FLIPR); percent of saturating CRF peptide response; activation, % at 13.2 µM; hit rate 0.46% among 350,000; AID 588473;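 active = activation of at least 50%, plus an integration ratio under a set limit after plate pattern correction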;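 also: plate controls were neutral control wells without compound for no effect and CRF at EC100 for full effect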
# zfTRPN1 agonist: activates the zebrafish TRPN1 channel; HEK293 zebrafish TRPN1-YFP, Fluo-8 calcium fluorescence; 100% = response to 87 µM carbachol; activation, % at 3 µM; hit rate 0.18% among 220,000; AID 1424;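 active = activation above its plate's cutoff, the mean activation of test wells on that plate plus 3 SD, cut at about 19% in these data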;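 also: 0% = DMSO alone and 100% = 87 µM carbachol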
#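 Material: zebrafish TRPN1-YFP in HEK293 cells; Doses: single test compound dose, 3 µM nominal, 0.3% DMSO; Timing: dye loading 1 h at 37 °C, then 30 min room temperature; Technique: intracellular calcium fluorescence with Fluo-8; Benchmarks: high carbachol 87 µM, low DMSO alone.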
# OXTR ag: activates the human oxytocin receptor; hit rate 0.32% among 320,000; P30559; CHO-OTR cells, Fluo-8 calcium fluorescence; normalized: DMSO 0%, oxytocin 100%; activation, % at 3 µM;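 active = activation above the mean of all tested compounds plus 3 SD, cutoff set per screening run, cut at about 20% in these data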;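 also: peak over basal fluorescence ratio from a 100 s FLIPR kinetic read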
# V1R ag counter: activates human V1a receptor in oxytocin agonist counter-screen. activation, % at 3 µM. P37288. CHO-V1R cells, Fluo-8 calcium fluorescence, agonist mode; 0% DMSO, 100% 3 nM vasopressin. hit rate 0.25% among 320,000;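 active = activation above the mean activation of all tested compounds plus 3 SD, per screening run, cut at about 20% in these data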;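 also: signal is peak over basal fluorescence ratio across a 100 second FLIPR read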
# Target sequence (P37288 whole entry, looked up): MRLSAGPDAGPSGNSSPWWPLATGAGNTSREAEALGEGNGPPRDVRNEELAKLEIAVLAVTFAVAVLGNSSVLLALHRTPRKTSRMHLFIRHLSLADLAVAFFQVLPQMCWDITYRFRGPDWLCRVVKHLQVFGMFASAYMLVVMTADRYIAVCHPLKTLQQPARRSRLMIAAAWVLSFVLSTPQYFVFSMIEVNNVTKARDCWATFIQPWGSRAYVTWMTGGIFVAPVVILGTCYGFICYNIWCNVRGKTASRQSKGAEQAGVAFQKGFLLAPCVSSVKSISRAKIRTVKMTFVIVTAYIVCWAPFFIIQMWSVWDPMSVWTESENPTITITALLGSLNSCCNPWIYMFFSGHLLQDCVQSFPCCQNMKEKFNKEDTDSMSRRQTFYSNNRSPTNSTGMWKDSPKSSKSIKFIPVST
# TRPML3 ag: human mucolipin-3 channel agonism; Q8TDD5; HEK293 TRPML3-YFP, Fluo-8 calcium fluorescence; 100% = the carbachol control signal; activation, % at 3 µM; hit rate 0.29% among 220,000; AID 1448;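 active = activation above its plate's cutoff, the mean activation of the plate's test wells plus 3 SD, cut at about 12% in these data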;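 also: 0% = DMSO only wells and 100% = carbachol wells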
#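 Test system: HEK293 cells stably carrying human TRPML3-YFP; Doses: single dose, 3 µM final nominal compound, 0.3% DMSO final; Schedule: dye loading 1 h 37 °C then 30 min ambient, 125 s read; Technique: Fluo-8 calcium fluorescence; Benchmarks: high control carbachol 87 µM, low control DMSO.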
# OXTR potentiator: potentiates the human oxytocin receptor response; CHO-OTR cells, Fluo-8 calcium fluorescence, potentiator mode; 0% = oxytocin EC15, 100% = EC100; activation, % at 3 µM; hit rate 0.061% among 320,000; AID 2445;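 active = activation above that plate's cutoff, the mean activation of tested compounds plus 3 SD, cut at about 6.6% in these data, passing the limit was not always enough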;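 also: 100% uses oxytocin at 75 nM as the full agonist control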
#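 System: human OTR in CHO cells; Also added: sub-maximal oxytocin, roughly EC15; Timing: compound 6 min at room temperature before oxytocin, 100 s read; Technique: Fluo-8 intracellular calcium fluorescence, ex 470-495, em 515-575 nm; Controls: oxytocin EC15 low and EC100 high; Replication: singlicate.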
# An asterisk follows results filed as active; nt = no result shown. A selection: hits, their analogues and other compounds. The true share with any hit is near 0.83%.
SMILES,CRFBP-R2 agonist,zfTRPN1 agonist,OXTR ag,V1R ag counter,TRPML3 ag,OXTR potentiator
O=C(NCCCO)/C(=C/c1ccc(-c2cccc([N+](=O)[O-])c2)o1)NC(=O)c1ccccc1,2,0,1,-1,0,-4
CCc1nc2c(c(=O)c3ccccc3n2C)c(=O)n1C1CCCCCC1,226*,19*,47*,88*,18*,-18
COc1cc(/C=C(/C#N)c2nc3ccccc3c(=O)[nH]2)ccc1O,68*,1,4,4,1,-1
COc1cc(N2CCCC2)c(OC)cc1/C=C(/C#N)c1cccc(F)c1,47,16,21*,21*,1,-12
CCCn1cc(S(=O)(=O)c2ccc(F)cc2)c(=O)c2cc(OCC)ccc21,0,nt,-1,0,nt,-1
O=[N+]([O-])c1ccc(S(=O)(=O)Nc2ccncc2)cc1,3,nt,0,-1,nt,-11
CC(C)(Cc1ccccc1)/[N+]([O-])=C\c1ccccc1,-1,nt,0,1,nt,-2
CCSC(=O)N=Nc1ccc(O)cc1,-3,nt,nt,nt,nt,nt
COc1ccccc1C(=O)Oc1ccc2c(c1)O/C(=C\c1ccncc1)C2=O,124*,5,7,9,5,-3
CCCOc1ccc(C(=O)NNC(=S)NC(=O)c2ccccc2)cc1,180*,nt,101*,115*,nt,-27
CCOc1ccc(N=C2NC(=O)S/C2=C\c2ccc(N(C)C)cc2)cc1,21,3,3,13,1,-11
CCOC(=O)/C(=C/C=C1\Sc2cc(OCC)c(OCC)cc2N1CC)C(C)=O,279*,46*,248*,289*,30*,-16
Cc1cc(C)c2c(N)c(C(=O)Nc3nccs3)sc2n1,0,0,-1,0,0,4
COc1ccc(C2N(C(=O)CN3CCCC3)CCCN2S(=O)(=O)c2ccccc2)cc1 (configuration not stated),1,nt,2,0,nt,-12
Oc1sc(C=Nc2ccccc2)c2ccccc12,123*,6,9,12,3,-11
CCc1nn(C(CC)C(=O)NCCCN2CC(C)CC(C)C2)c(=O)c2cc3oc(C)cc3n12 (configuration not stated),-1,nt,-1,-1,nt,-2
CCOc1ccc(/C=C2/SC(=O)NC2=S)cc1,2,34*,4,5,14*,-6
Cc1ccc(C2C=C(c3ccccc3)Nc3ncnn32)cc1 (configuration not stated),15,nt,-2,0,nt,-8
COc1ccc(NC(=O)Cc2ccccc2)cn1,1,2,1,2,1,-3
COc1cc(OC)c(N2CC(C(=O)NCCC3=CCCCC3)CC2=O)cc1Cl (configuration not stated),2,nt,1,2,nt,-5
C(=NN1CCCCCC1)c1ccc2c(c1)OCO2,-2,nt,nt,nt,nt,nt
O=C(O)CCCCCN1C(=O)/C(=C\c2ccc(-c3ccc(Cl)cc3)o2)SC1=S,114*,1,2,0,1,-15
NC(=O)C1CCN(CC(O)COc2ccc(-c3ccccc3)cc2)CC1 (configuration not stated),-1,nt,nt,nt,nt,nt
Cc1cccc(-n2c(C)cc(C=C3C(=O)c4ccccc4C3=O)c2C)c1,51*,1,0,1,1,-4
Cc1cccc(C(=O)NC(=S)NNC(=O)c2cccs2)c1,270*,5,36*,26*,5,-8
SMILES,CRFBP-R2 agonist,zfTRPN1 agonist,OXTR ag,V1R ag counter,TRPML3 ag,OXTR potentiator
C=CCn1c(=O)[nH]c2nc3cc(N=CN(C)C)c(C)cc3nc2c1=O,144*,27*,17,13,9,-9
Cc1ccccc1C(=O)NNC(=S)NC(=O)COc1ccccc1,129*,0,0,0,0,4
CCc1ccc(NC(=O)CCC(=O)Nc2nnc(C(C)C)s2)cc1,-1,nt,0,1,nt,2
CCOc1ccc(S(=O)(=O)N2CCOCC2)c2ccccc12,0,nt,-2,0,nt,-12
CC(Oc1ccc(Cl)cc1)C(=O)Nc1ccccc1N1CCOCC1 (configuration not stated),53*,nt,-2,-1,nt,-1
CC(Oc1ccccc1)C(=O)Nc1cc(Cl)ccc1-n1cncn1 (configuration not stated),0,nt,-2,-1,nt,-5
CC(=O)NC1=CC(=C[N+](=O)[O-])C=C1O,-2,nt,nt,nt,nt,nt
Cc1[nH]nc2c1C(c1ccco1)C(C#N)=C(N)O2 (configuration not stated),2,-1,1,1,1,0
CN(C)C(CNC(=O)c1ccc(NS(=O)(=O)c2ccc(F)cc2)cc1)c1ccco1 (configuration not stated),-1,nt,2,0,nt,-7
COc1cc(/C=C(\C#N)C(=O)Nc2ccccn2)ccc1O,19,nt,2,1,nt,-2
CCOc1ccc(Br)cc1C1=CC(=O)C[C@H](c2ccc(OC)cc2)C1,163*,nt,0,1,nt,-6
Cc1sc(NC(=O)C2CCCCC2C(=O)O)c(C(N)=O)c1-c1ccc(C(C)(C)C)cc1 (configuration not stated),104*,0,0,0,0,-5
COc1ccc(NC(=O)c2c(Nc3ccccc3)sc(C(=O)c3ccc(F)cc3)c2N)cc1,9,3,9,7,0,-8
Cc1ccc(S(=O)(=O)N(C)C[C@H]2Oc3ncc(-c4ccccc4)cc3C(=O)N([C@@H](C)CO)C[C@@H]2C)cc1,-3,nt,nt,nt,nt,nt
COc1cccc(NC(=O)COc2ccc(C(=S)N3CCN(C)CC3)cc2OC)c1,4,nt,8,10,nt,-12
OC(CNCCc1ccccc1)COc1ccc(OCC(O)CNCCc2ccccc2)cc1 (configuration not stated),0,1,2,1,1,-11
CC1=CC2=NC(=O)/C(=C/c3coc4ccc(Cl)cc4c3=O)C(=N)N2O1,106*,53*,55*,34*,16*,-19
Cc1c(Cl)ccc2c1NC(=O)[C@]21N[C@@H](Cc2ccccc2)[C@H]2C(=O)N(c3ccc(F)cc3)C(=O)[C@H]21,25,6,27*,24*,8,-12
O=C(Nc1cc(S(=O)(=O)N2CCCCC2)ccc1O)c1ccccc1NS(=O)(=O)c1ccc(F)c(F)c1,111*,0,0,5,-1,-11
